Here are results for 89 molecules from PubChem BioAssay AID624289 (Broad Institute, 2012).

Values joined by “and” are separate entries in the source; they are usually repeats but may differ in a detail not shown here. Equal values may be shown once. Active and inactive are the calls of the source.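 How the source made its calls: active means compounds lowering cell ATP signal with a fitted AC50 no higher than twice the top tested dose; inconclusive means flat curve with 30 to 70% signal loss, or poor fit; inactive means the rest.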

The term AC50 denotes the midpoint of the concentration-response curve, whichever way the signal moves.

For the first experiment, the system named is SK-MEL-5 viability, ATP luminescence (CellTiter-Glo), 24 h. Kind of experiment: SK-MEL-5 parental cell viability reduction, dose response, orthogonal assay for MITF inhibitor project, CellTiter-Glo, dry powder samples, set 2 (AID 624289).
Details: not given
The procedure, abridged: (§1)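 system = SK-MEL-5 human melanoma cells, parental line of primary-screen reporter | input = 3000 SK-MEL-5 cells per well | buffer or medium = phenol red-free growth medium | dosing = pinned compound dose series | times = 24 h compound treatment at 37 °C, 5 min read delay | signal = ATP luminescence, CellTiter-Glo | measure = cell viability inferred from cellular ATP level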
Regarding `O=C1C(NS(=O)(=O)c2cccs2)=C(N2CCOCC2)C(=O)c2ccccc21`, the AC50 was 21.1 µM. On the same count and under the same terms, the result for `O=C1C(NS(=O)(=O)c2ccccc2)=C(N2CCOCC2)C(=O)c2ccccc21` reads 19.4 µM.

In the case of `NC1=C(NC(=O)c2ccccc2)C(=O)c2ccccc2C1=O`, the AC50 is 10.1 µM. The same measure, in the same setting: the result for `COc1cccc(-c2cc(C(=O)NC3=C(Cl)C(=O)c4ccccc4C3=O)ccc2OC)c1` reads 22.4 µM; that for `O=C1C(NS(=O)(=O)c2ccc(Br)s2)=C(N2CCCCC2)C(=O)c2ccccc21`, 28.9 µM. The same measure, in the same setting: the result for `O=C(NC1=C(N2CCSCC2)C(=O)c2ccccc2C1=O)c1ccc(Br)cc1` reads 28.1 µM. Same read-out and setting: the result for `COc1ccc(C2=C(NC(=O)c3ccccc3OC)C(=O)c3ccccc3C2=O)cc1` reads > 70 µM (inactive).

Turning to `O=C1C(NS(=O)(=O)c2ccc(Br)cc2)=C(N2CCCCC2)C(=O)c2ccccc21`, the AC50 is 32.6 µM. On to `COc1ccc(C2=C(NC(=O)c3ccc(OC)cc3-c3cccc(OC)c3)C(=O)c3ccccc3C2=O)cc1`, for which the AC50 is > 70 µM (inactive).

For the molecule `O=C(NC1=C(N2CCOCC2)C(=O)c2ccccc2C1=O)c1ccccc1`, the AC50 is 18.2 µM. Turning to `O=C1C(NS(=O)(=O)c2ccc(Br)cc2)=C(N2CCN(c3ccccc3)CC2)C(=O)c2ccccc21`, the AC50 was 25.2 µM. The same measure, in the same setting: for `CCN(CC)CCCNC1=C(Nc2ccccc2)C(=O)c2ccccc2C1=O` the value was 21.1 µM.

As to `C=CCNC1=C(NS(=O)(=O)c2cccs2)C(=O)c2ccccc2C1=O`, the AC50 is 24.4 µM. As for `O=C(NC1=C(c2ccc(Oc3ccccc3)cc2)C(=O)c2ccccc2C1=O)c1ccccc1`, the AC50 is > 70 µM (inactive). The same measure, in the same setting: for `CCN1CCN(C2=C(NC(=O)c3ccc(Br)cc3)C(=O)c3ccccc3C2=O)CC1` the value was 3.7 µM. For the molecule `CC(=O)N(C)C1=C(N2CCOCC2)C(=O)c2ccccc2C1=O`, the half-maximal activity concentration (AC50) is 5.55 µM.

`CN1CCN(C2=C(NC(=O)c3ccc(Br)cc3)C(=O)c3ccccc3C2=O)CC1`: the AC50 was 3.05 µM. On the same count and under the same terms, the result for `CCN1CCN(C2=C(NS(=O)(=O)c3ccc(Br)cc3)C(=O)c3ccccc3C2=O)CC1` reads 25.4 µM; that for `CN1CCN(C2=C(NC(=O)c3ccccc3)C(=O)c3ccccc3C2=O)CC1`, 5.15 µM; that for `O=C1C(Nc2ccccc2)=C(N2CCCCC2)C(=O)c2ccccc21`, 8.69 µM. As to `COc1ccc(C2=C(NC(C)=O)C(=O)c3ccccc3C2=O)cc1`, the AC50 was 11.7 µM. With `O=C(NC1=C(c2ccccc2)C(=O)c2ccccc2C1=O)c1ccc(Br)cc1`, the AC50 was 28.9 µM.

`C=CCNC1=C(N2CCCCC2)C(=O)c2ccccc2C1=O`: the AC50 was 2.66 µM. As for `O=C(NC1=C(c2ccccc2)C(=O)c2ccccc2C1=O)c1ccccc1`, the AC50 is 20.6 µM.

In the case of `CN1CCN(C2=C(Nc3ccccc3)C(=O)c3ccccc3C2=O)CC1`, the AC50 is 14.1 µM. Turning to `Cc1nc2ccccc2n1/N=C/c1ccc([N+](=O)[O-])s1`, the AC50 was 6.5 µM. Same read-out and setting: the result for `CCN1CCN(C2=C(N(C)C(C)=O)C(=O)c3ccccc3C2=O)CC1` reads 3.29 µM; that for `CC(=O)NC1=C(c2ccccc2)C(=O)c2ccccc2C1=O`, 15.2 µM; that for `CCN1c2ccccc2NC2N=C(OC)C(c3ccccc3)C21` (centres undefined), 11.1 µM.

Consider `O=C1C(NS(=O)(=O)c2ccc(Br)s2)=C(N2CCOCC2)C(=O)c2ccccc21`, for which the AC50 is 23.2 µM. Still for that read-out and setting: for `C=CCNC1=C(NCCCN2CCOCC2)C(=O)c2ccccc2C1=O` the value was 33.1 µM; for `CN1CCN(C2=C(NS(=O)(=O)c3ccc(Br)s3)C(=O)c3ccccc3C2=O)CC1`, 13.9 µM; for `C=CCNC1=C(Cl)C(=O)c2ccccc2C1=O`, 5.18 µM and 7.1 µM.

On to `C=CCNC1=C(N2CCN(C)CC2)C(=O)c2ccccc2C1=O`, for which the half-maximal activity concentration (AC50) was 20.1 µM. As for `COc1ccc(C2=C(NC(=O)c3ccc(Cl)cc3)C(=O)c3ccccc3C2=O)cc1`, the concentration at half-maximal activity (AC50) was 25.2 µM.

For the molecule `C=CCNC1=C(NS(=O)(=O)c2ccc(Br)cc2)C(=O)c2ccccc2C1=O`, the AC50 is 24.4 µM. On the same count and under the same terms, for `CC(=O)NC1=C(c2cccc(Cl)c2)C(=O)c2ccccc2C1=O` the value was 11.5 µM; for `CN1CCN(C2=C(NS(=O)(=O)c3ccccc3)C(=O)c3ccccc3C2=O)CC1`, 11.1 µM. The same measure, in the same setting: the result for `COc1ccc(C2=C(NC(=O)c3ccc4ccccc4c3)C(=O)c3ccccc3C2=O)cc1` reads > 70 µM (inactive).

In the case of `C=CCNC1=C(N(C)C(C)=O)C(=O)c2ccccc2C1=O`, the AC50 is 0.274 µM.

On to `O=C1C(NS(=O)(=O)c2ccc(Br)cc2)=C(c2ccccc2)C(=O)c2ccccc21`, for which the AC50 is 30.9 µM.

With `CC(=O)NC1=C(c2ccc(Cl)cc2)C(=O)c2ccccc2C1=O`, the AC50 was 15.8 µM.

Consider `CC(=O)N(C)C1=C(N2CCCCC2)C(=O)c2ccccc2C1=O`, for which the AC50 is 2.67 µM. In the case of `O=C1C(NS(=O)(=O)c2ccc(Br)cc2)=C(N2CCOCC2)C(=O)c2ccccc21`, the AC50 is 12.2 µM.

Consider `CC(=O)NC1=C(c2ccc(Oc3ccccc3)cc2)C(=O)c2ccccc2C1=O`, for which the AC50 was 14.2 µM. On the same count and under the same terms, for `O=C1C(NS(=O)(=O)c2ccc(Br)s2)=C(N2CCSCC2)C(=O)c2ccccc21` the value was 29.1 µM; for `CCN(CC)CCNC1=C(Nc2ccccc2)C(=O)c2ccccc2C1=O`, 36.4 µM; for `C=CCNC1=C(N2CCSCC2)C(=O)c2ccccc2C1=O`, 12.3 µM.

For `CCN1CCN(C2=C(Nc3ccccc3)C(=O)c3ccccc3C2=O)CC1`, the AC50 was 14.2 µM.

Regarding `NC1=C(c2ccc(OC(F)(F)F)cc2)C(=O)c2ccccc2C1=O`, the AC50 is > 70 µM (inactive). In the case of `O=C(NC1=C(N2CCOCC2)C(=O)c2ccccc2C1=O)c1ccc(Br)cc1`, the AC50 is 15.9 µM. The same measure, in the same setting: the result for `CCN1CCN(C2=C(NC(=O)c3ccccc3)C(=O)c3ccccc3C2=O)CC1` reads 5.2 µM. The same measure, in the same setting: for `Cc1ccc(C(=O)NC2=C(c3ccccc3)C(=O)c3ccccc3C2=O)o1` the value was 19.3 µM; for `C=CCNC1=C(NCCCN(CC)CC)C(=O)c2ccccc2C1=O`, 11.5 µM.

On to `CCN1CCN(C2=C(NS(=O)(=O)c3ccc(Br)s3)C(=O)c3ccccc3C2=O)CC1`, for which the AC50 was 26.1 µM. Still for that read-out and setting: for `O=C1C(Nc2ccccc2)=C(N2CCOCC2)C(=O)c2ccccc21` the value was 29.3 µM and 24.5 µM; for `NC1=CC(=O)c2ccccc2C1=O`, 7.35 µM.

For the molecule `CCN1CCN(C2=C(NS(=O)(=O)c3cccs3)C(=O)c3ccccc3C2=O)CC1`, the AC50 is 19.2 µM. Still for that read-out and setting: for `C[C@@H](NC1=C(Nc2ccccc2)C(=O)c2ccccc2C1=O)c1ccccc1` the value was > 70 µM (inactive); for `CCN(CC)CCCNC1=C(N(C)C(C)=O)C(=O)c2ccccc2C1=O`, 3.19 µM.

`CN1CCN(C2=C(NS(=O)(=O)c3ccc(Br)cc3)C(=O)c3ccccc3C2=O)CC1`: the AC50 is > 70 µM (inactive). The same measure, in the same setting: the result for `NC1=C(c2ccccc2)C(=O)c2ccccc2C1=O` reads 28.5 µM.

Consider `COC1=C(NS(=O)(=O)c2ccccc2)C(=O)c2ccccc2C1=O`, for which the AC50 is 7.28 µM.

Take `C=CCNC1=C(N2CCN(CC)CC2)C(=O)c2ccccc2C1=O`: the half-maximal activity concentration (AC50) was 20.1 µM. `Cc1ccc(C(=O)NC2=C(c3ccc(OC(F)(F)F)cc3)C(=O)c3ccccc3C2=O)o1`: the AC50 was 29.5 µM. On the same count and under the same terms, the result for `C=CCNC1=C(NCCN(CC)CC)C(=O)c2ccccc2C1=O` reads 9.17 µM; that for `O=C(NC1=C(c2ccc(OC(F)(F)F)cc2)C(=O)c2ccccc2C1=O)c1ccccc1`, 24.3 µM; that for `O=C(NC1=C(c2ccc(OC(F)(F)F)cc2)C(=O)c2ccccc2C1=O)c1ccco1`, 23.1 µM.

`COc1ccc(C2=C(NC(=O)c3cccc(Cl)c3)C(=O)c3ccccc3C2=O)cc1`: the AC50 is 23.1 µM. Consider `O=C(NC1=C(N2CCSCC2)C(=O)c2ccccc2C1=O)c1ccccc1`, for which the AC50 was 13.2 µM. Regarding `COc1ccc(C(=O)NC2=C(c3ccc(OC)cc3)C(=O)c3ccccc3C2=O)cc1`, the AC50 was 15 µM.

For the molecule `O=C(NC1=C(Cl)C(=O)c2ccccc2C1=O)c1ccccc1`, the AC50 is 4.73 µM. The same measure, in the same setting: the result for `O=C1C=C(Nc2ccccc2)C(=O)c2ccccc21` reads 1.46 µM. On the same count and under the same terms, for `O=C(NC1=C(N2CCN(c3ccccc3)CC2)C(=O)c2ccccc2C1=O)c1ccccc1` the value was > 70 µM (inactive). Same read-out and setting: the result for `COc1cccc(C2=C(NC(=O)c3ccccc3)C(=O)c3ccccc3C2=O)c1` reads 19.1 µM. For `COc1ccc(S(=O)(=O)N(C(C)=O)c2ccc(OC(C)=O)c3ccccc23)cc1[N+](=O)[O-]`, the AC50 is 19.9 µM. Take `O=C(NC1=C(c2ccccc2)C(=O)c2ccccc2C1=O)c1ccco1`: the AC50 was 20.4 µM. Same read-out and setting: for `COc1ccc(C(=O)NC2=C(c3ccccc3)C(=O)c3ccccc3C2=O)cc1` the value was 21.5 µM. `COc1ccc(C2=C(NC(=O)c3ccccc3Cl)C(=O)c3ccccc3C2=O)cc1`: the AC50 was 17.1 µM. Still for that read-out and setting: for `COc1ccc(C2=C(NC(=O)c3cccc(OC)c3)C(=O)c3ccccc3C2=O)cc1` the value was 24.4 µM; for `CC(=O)NC1=C(c2ccc3c(c2)oc2ccccc23)C(=O)c2ccccc2C1=O`, 17.4 µM. In the case of `O=C(CNc1cccc2ccccc12)N/N=C/c1ccc([N+](=O)[O-])o1`, the AC50 is 19.8 µM.

On to `C=C1C(=O)OC2C1CC/C(C)=C\CCC1(C)OC21` (centres undefined), for which the AC50 is > 70 µM (inactive). For the molecule `O=C1C(NS(=O)(=O)c2ccc(Br)cc2)=C(N2CCSCC2)C(=O)c2ccccc21`, the AC50 was 32.5 µM. On the same count and under the same terms, for `O=C1C(Nc2ccccc2)=C(N2CCN(c3ccccc3)CC2)C(=O)c2ccccc21` the value was > 70 µM (inactive); for `C=CCNC1=C(N2CCOCC2)C(=O)c2ccccc2C1=O`, 6.79 µM. Still for that read-out and setting: for `CC(=O)N(C)C1=C(N2CCN(C)CC2)C(=O)c2ccccc2C1=O` the value was 3.16 µM; for `CCN(CC)CCCCNC1=C(Nc2ccccc2)C(=O)c2ccccc2C1=O`, 33.2 µM.

Tested on in the next experiment: not listed separately
The description is as above. The conditions noted are these: SK-MEL-5 viability, ATP luminescence (CellTiter-Glo), 24 h; at 35 µM (top of the series). The essentials: as §1
(In general: ATP-based viability assays read luminescence as a measure of living cells.)
For `C=CCNC1=C(NCC=C)C(=O)c2ccccc2C1=O`, the activity change, negative = inhibition is -6.6% (inactive).
